One assay has as its system Aeromonas salmonicida. In words: Antimicrobial activity against Aeromonas salmonicida subsp. salmonicida CIP 103209T after 24 hrs by broth micro dilution assay. The assay is classed as functional. The procedure, abridged: (§1)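 Compounds were in DMSO (at most 5% of total volume) and were incubated with the strain in PB medium in 96-well plates at 37 °C for 24 h with stirring. Growth was read as optical density at 630 nm. Runs were in triplicate and averaged. Wells without growth were plated on rich solid medium to tell bacteriostatic from bactericidal action.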

Another assay has as its system Vibrio anguillarum. Description: Antimicrobial activity against Vibrio anguillarum CIP 63.36T after 24 hrs by broth micro dilution assay. The class given is functional. The procedure, abridged: as §1
The subject of a further assay is Shewanella baltica. Description: Antimicrobial activity against Shewanella baltica CIP 105850T after 24 hrs by broth micro dilution assay. The class given is functional. The essentials:
as §1

The next assay deals with Escherichia coli. In words: Antimicrobial activity against Escherichia coli CIP 54.8 after 24 hrs by broth micro dilution assay. The assay is classed as functional. Particulars: CIP 54.8, 24 h. The procedure, abridged: as §1
A further assay has as its system Micrococcus luteus. In words: Antimicrobial activity against Micrococcus luteus CIP A270 after 24 hrs by broth micro dilution assay. The settings on record: CIP A270, 24 h. The assay is classed as functional. The procedure, abridged: as §1
In assay [1] the test system is Paracentrotus lividus. In words: Antiproliferative activity against Paracentrotus lividus eggs assessed as inhibition of first cell division measured 75 mins post fertilization by inverted microscopy. The settings on record: 1.25 h.
Assay [2] has as its system SH-SY5Y. Description: Cytotoxicity against human SH-SY5Y cells assessed as decrease in cell viability at 0.001 to 100 uM after 24 hrs by MTT assay. The assay is classed as functional, cell-based. The essentials: (§2)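 SH-SY5Y cells were grown in DMEM/F-12 with 10% FBS at 37 °C in 5% CO2. Cells were seeded at 5 × 10^4 per well one day ahead, then treated at 0.001–100 μM for 24 h. MTT at 500 μg/mL was added for 1 h at 37 °C, cells were lysed with 5% SDS, and absorbance was read at 595 nm. The saponin death control was subtracted, and IC50 came from a log(inhibitor)–response fit.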
(In general: Tetrazolium assays rely on reduction of a dye to a coloured formazan, in cell work by metabolically active cells.)

Assay [3] deals with SH-SY5Y. In words: Cytotoxicity against human SH-SY5Y cells assessed as decrease in cell viability after 24 hrs by MTT assay. The assay is classed as functional, cell-based. The essentials:
as §2

Assay [4] deals with SH-SY5Y. Description: Induction of cell death in human SH-SY5Y cells at 15 uM pretreated with caspase inhibitor ZVAD-FMK for 24 hrs followed by compound addition measured after 6 hrs by MTT assay. The assay is classed as functional, cell-based. The essentials:
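SH-SY5Y cells were seeded as for MTT and preincubated with 40 μM Z-VAD-FMK for 24 h. Compound was then added (5, 10, 15 μM) for 6 h, and viability was read by MTT as % of untreated cells. Staurosporine (0.5 μM) was the apoptosis control. Data are mean ± SEM of three independent experiments in triplicate, with Student's t test.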

Assay [5] relates to SH-SY5Y. In words: Induction of apoptosis in human SH-SY5Y cells at 6 uM after 6 hrs by Annexin V-FITC/PI staining based flow cytometry. The assay is classed as functional. The essentials: (§3)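 SH-SY5Y cells were seeded at 1 × 10^6 per well and treated 6 h at 6 μM. Cells were washed in PBS and stained with annexin V–FITC and propidium iodide for 15 min. 10 000 events were analysed by imaging flow cytometry and classed as viable, apoptotic, late apoptotic or necrotic. Staurosporine (1 μM) was the death control. Data are mean ± SEM of three experiments, with Student's t test.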
In general terms: In flow cytometry, cells or beads pass a laser one at a time.

In assay [6] the test system is SH-SY5Y. In words: Induction of apoptosis in human SH-SY5Y cells assessed as necrotic cells at 6 uM after 6 hrs by Annexin V-FITC/PI staining based flow cytometry. The class given is functional. The procedure, abridged:
as §3

In assay [7] the test system is SH-SY5Y. In words: Induction of apoptosis in human SH-SY5Y cells at 1 uM after 6 hrs by Annexin V-FITC/PI staining based flow cytometry. The class given is functional, cell-based. The procedure, abridged:
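SH-SY5Y cells in DMEM/F-12 with 10% FBS at 37 °C, 5% CO2, seeded at 1 × 10^6 cells per well and exposed 6 h. They were then washed in PBS, stained 15 min with annexin V–FITC plus propidium iodide in binding buffer, and 10 000 events were read by imaging flow cytometry. Cells were classed as viable, apoptotic, late apoptotic or necrotic. Three independent experiments; mean ± SEM; Student's t test vs untreated cells.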

In assay [8] the test system is Paracentrotus lividus. In words: Antiproliferative activity against Paracentrotus lividus eggs assessed as inhibition of first cell division at 2 uM measured 75 mins post fertilization by inverted microscopy relative to control. The assay is classed as functional. The settings on record: 1.25 h. The essentials: (§4)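 Paracentrotus lividus gametes were collected after acetylcholine injection into the coelomic cavity. Fertilized eggs were incubated with compound at 0–30 μM in 96-well microplates. Dividing eggs were scored under an inverted microscope at 75 min post-fertilization, when control eggs had completed first cleavage. The percentage of dividing eggs was recorded.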

The test system of assay [9] is Paracentrotus lividus. Description: Antiproliferative activity against Paracentrotus lividus eggs assessed as inhibition of first cell division at 4 uM measured 75 mins post fertilization by inverted microscopy relative to control. The assay is classed as functional. Particulars: 1.25 h. The essentials: as §4
The subject of assay [10] is Paracentrotus lividus. In words: Antiproliferative activity against Paracentrotus lividus eggs assessed as cells divided with formation of extracellular cytoplasmic granules at 5 uM measured 80 mins post fertilization by reversed optical microscopy. The assay is classed as functional. The procedure, abridged: (§5)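 P. lividus fertilized eggs were kept with 5 μM compound, with controls in seawater containing 1% MeOH. Morphology was scored under a reversed optical microscope (20×) at 80 min, 120 min and 18 h post-fertilization. The percentage of each typical phenotype was recorded.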

In assay [11] the test system is Paracentrotus lividus. Description: Antiproliferative activity against Paracentrotus lividus eggs assessed as inhibition of cell division at 5 uM measured 80 mins post fertilization by reversed optical microscopy. The assay is classed as functional, organism-based. The procedure, abridged: as §5
Assay [12] concerns Paracentrotus lividus. In words: Induction of morphological changes in Paracentrotus lividus eggs assessed as granulations of plasmic membrane at 5 uM measured 80 to 120 mins post fertilization by reversed optical microscopy. The class given is functional, organism-based. The procedure, abridged:
as §5

Assay [13] has as its system Paracentrotus lividus. In words: Inhibition of cell division in Paracentrotus lividus eggs assessed as reduction in reaching mesenchymal blastula stage at 5 uM measured 18 hrs post fertilization by reversed optical microscopy. The class given is functional, organism-based. The procedure, abridged: as §5
The test system of assay [14] is Paracentrotus lividus. Description: Induction of morphological changes in Paracentrotus lividus eggs assessed as membrane blebbing at 5 uM measured 80 to 120 mins post fertilization by reversed optical microscopy. The assay is classed as functional, organism-based. The essentials: as §5
For assay [15], the system named is Paracentrotus lividus. In words: Induction of DNA fragmentation in Paracentrotus lividus eggs at 5 uM measured 60 mins post fertilization by TUNEL based fluorescence assay. The assay is classed as functional, organism-based. The essentials:
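P. lividus eggs were treated with 5 μM compound. Before first division (60 min post-fertilization), fluorescent TUNEL labelling of 3′-OH DNA ends was done. DNase-treated eggs served as positive control and untreated eggs as negative control.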

Assay [16] deals with Paracentrotus lividus. Description: Cell cycle arrest in Paracentrotus lividus eggs assessed as dispersion of condensed DNA in nucleus at 5 uM measured 60 mins post fertilization by DAPI staining staining based assay. The assay is classed as functional, organism-based. The procedure, abridged: (§6)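 Fertilized P. lividus eggs were treated with 5 μM compound and stained with DAPI to show nuclear DNA at 30 and 60 min post-fertilization. Chromatin state was compared with untreated control eggs.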

Assay [17] deals with Paracentrotus lividus. Description: Induction of apoptosis in Paracentrotus lividus eggs assessed as DNA condensation at 5 uM measured 30 mins post fertilization by DAPI staining staining based assay. The class given is functional, organism-based. The procedure, abridged:
as §6

Assay [18] has as its system Paracentrotus lividus. Description: Induction of apoptosis in Paracentrotus lividus eggs assessed as DNA localization at nuclear periphery at 5 uM measured 30 mins post fertilization by DAPI staining staining based assay. The assay is classed as functional, organism-based. The essentials:
as §6

The source of these data is ChEMBL document CHEMBL4145585, “Structures and Activities of Tiahuramides A-C, Cyclic Depsipeptides from a Tahitian Collection of the Marine Cyanobacterium Lyngbya majuscula” (J Nat Prod, 2018).

≈ marks a conversion by molar mass, not a printed value. Calls of active or inactive are those of the source. A value given as a limit tells only on which side of the number the result lay.

Broadly, the MIC is the smallest concentration in the dilution series that meets the test's criterion for growth inhibition. A high value points to a less susceptible organism. What is called IC50 is the concentration needed to halve the response being measured. On to `C#CCCC[C@H]1OC(=O)[C@H]([C@@H](C)CC)N(C)C(=O)[C@@H]2CCCN2C(=O)[C@H](Cc2ccccc2)OC(=O)[C@H](C(C)C)N(C)C(=O)[C@H](C(C)C)NC(=O)[C@H]1C`, for which the MIC with Aeromonas salmonicida was 27 µM (≈ 19.9 µg/mL); in the assay with Vibrio anguillarum, 33 µM (≈ 24.3 µg/mL); against Shewanella baltica it was over 50 µM; against Escherichia coli it was 35 µM (≈ 25.8 µg/mL); in the assay with Micrococcus luteus, 47 µM (≈ 34.6 µg/mL). For the same molecule, the IC50 in the assay on Paracentrotus lividus [1] came out at 11 µM. Moreover, the outcome in the assay on SH-SY5Y [2] was inactive.
Regarding `CCCCC[C@H]1OC(=O)[C@H]([C@@H](C)CC)N(C)C(=O)[C@@H]2CCCN2C(=O)[C@H](Cc2ccccc2)OC(=O)[C@H](C(C)C)N(C)C(=O)[C@H](C(C)C)NC(=O)[C@H]1C`, the MIC in the assay with Aeromonas salmonicida was 6.7 to 7 µM (≈ 4.96 to 5.19 µg/mL); in the assay on Vibrio anguillarum, 7 to 7.4 µM (≈ 5.19 to 5.48 µg/mL); against Shewanella baltica, 16 µM (≈ 11.9 µg/mL); against Escherichia coli, 14 µM (≈ 10.4 µg/mL); against Micrococcus luteus, 17 µM (≈ 12.6 µg/mL). Besides, the IC50 was determined as 7 µM in the assay with Paracentrotus lividus [1] and 6 µM with SH-SY5Y [3]. Also, in the assay on SH-SY5Y [4], the result was Active. Also, the Activity in the assay on SH-SY5Y [5] amounted to 7.9%; in the assay with SH-SY5Y [6] it was 36%.
In the case of `CN[C@@H]1C[C@H]2O[C@@](C)([C@@H]1OC)n1c3ccccc3c3c4c(c5c6ccccc6n2c5c31)C(=O)NC4`, the outcome with SH-SY5Y [7] was Active.
Usually inhibition stands for how much of the control response was suppressed. `C=CCCC[C@H]1OC(=O)[C@H]([C@@H](C)CC)N(C)C(=O)[C@@H]2CCCN2C(=O)[C@H](Cc2ccccc2)OC(=O)[C@H](C(C)C)N(C)C(=O)[C@H](C(C)C)NC(=O)[C@H]1C`: the MIC against Aeromonas salmonicida was found to be 9.4 µM (≈ 6.95 µg/mL); in the assay on Vibrio anguillarum, 8.5 µM (≈ 6.28 µg/mL); against Shewanella baltica it was 22 µM (≈ 16.3 µg/mL); against Escherichia coli, 12 µM (≈ 8.87 µg/mL); with Micrococcus luteus, 29 µM (≈ 21.4 µg/mL). The values for the IC50 with Paracentrotus lividus [1] and in the assay with SH-SY5Y [3] were 3.9 µM and 14 µM, respectively. The inhibition at 2 µM in the assay on Paracentrotus lividus [8] was 10%. In the assay on Paracentrotus lividus [9], the inhibition at 4 µM was determined as 60%. Besides, the Activity in the assay on Paracentrotus lividus [10] worked out at 8%. In addition, the inhibition entry in the assay with Paracentrotus lividus [11] and in the assay with Paracentrotus lividus [13] was “Active” throughout. For the same molecule, the outcome with Paracentrotus lividus [12], with Paracentrotus lividus [14], with Paracentrotus lividus [15], in the assay on Paracentrotus lividus [16], with Paracentrotus lividus [17] and in the assay on Paracentrotus lividus [18] was Active.
